From ChEMBL document CHEMBL4043093, “2-Oxo-3, 4-dihydropyrimido[4, 5-d]pyrimidinyl derivatives as new irreversible pan fibroblast growth factor receptor (FGFR) inhibitors” (Eur J Med Chem, 2017)

Key:
[1] = molecular target: Proto-oncogene tyrosine-protein kinase receptor Ret (Homo sapiens) (UniProt P07949); experiment: Inhibition of wild-type human partial length RET (E713 to D1014 residues) expressed in Escherichia coli BL21 assessed as residual activity at 1000 nM after 30 mins by Kinomescan method relative to control
[2] = molecular target: Serine/threonine-protein kinase PAK 5 (Homo sapiens) (UniProt Q9P286); experiment: Inhibition of wild-type human partial length PAK7 (Y400 to H719 residues) expressed in Escherichia coli BL21 assessed as residual activity at 1000 nM after 30 mins by Kinomescan method relative to control
[3] = molecular target: Serine/threonine-protein kinase RIO3 (Homo sapiens) (UniProt O14730); experiment: Inhibition of wild-type human full length RIOK3 (M1 to E519 residues) expressed in Escherichia coli BL21 assessed as residual activity at 1000 nM after 30 mins by Kinomescan method relative to control
[4] = molecular target: Insulin receptor-related protein (Homo sapiens) (UniProt P14616); experiment: Inhibition of wild-type human partial length INSRR (R950 to E1278 residues) expressed in Escherichia coli BL21 assessed as residual activity at 1000 nM after 30 mins by Kinomescan method relative to control
[5] = molecular target: Fibroblast growth factor receptor 1 (Homo sapiens, UniProt P11362); experiment: Inhibition of wild-type human partial length FGFR1 (P357 to V669 residues) expressed in Escherichia coli BL21 assessed as residual activity at 1000 nM after 30 mins by Kinomescan method relative to control
[6] = molecular target: Membrane-associated tyrosine- and threonine-specific cdc2-inhibitory kinase (Homo sapiens) (UniProt Q99640); experiment: Inhibition of wild-type human partial length PKMYT1 (A88 to G366 residues) expressed in Escherichia coli BL21 assessed as residual activity at 1000 nM after 30 mins by Kinomescan method relative to control
[7] = test system: Epidermal growth factor receptor (Homo sapiens), P00533 [L861Q]; experiment: Inhibition of human partial length EGFR L861Q mutant (R669 to V1011 residues) expressed in Escherichia coli BL21 assessed as residual activity at 1000 nM after 30 mins by Kinomescan method relative to control
How it was run: (§1)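 KINOMEscan binding panel of 456 kinases, with the test compound at a single concentration of 1 µM. Read-out is Percent Control.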

[8] = molecular target: Myosin-IIIa (Homo sapiens) (UniProt Q8NEV4); experiment: Inhibition of wild-type human partial length MYO3A (M1 to K338 residues) expressed in Escherichia coli BL21 assessed as residual activity at 1000 nM after 30 mins by Kinomescan method relative to control
[9] = molecular target: Muscle, skeletal receptor tyrosine-protein kinase (Homo sapiens) (UniProt O15146); experiment: Inhibition of wild-type human partial length MUSK (M553 to V869 residues) expressed in Escherichia coli BL21 assessed as residual activity at 1000 nM after 30 mins by Kinomescan method relative to control
[10] = test system: Epidermal growth factor receptor (Homo sapiens), P00533 [UNDEFINED MUTATION]; experiment: Inhibition of human partial length EGFR L747-S752del/P753S mutant expressed in Escherichia coli BL21 assessed as residual activity at 1000 nM after 30 mins by Kinomescan method relative to control; how it was run: as §1
[11] = molecular target: Mitogen-activated protein kinase kinase kinase 5 (Homo sapiens) (UniProt Q99683); experiment: Inhibition of wild-type human partial length ASK1 (E648 to S964 residues) expressed in Escherichia coli BL21 assessed as residual activity at 1000 nM after 30 mins by Kinomescan method relative to control
[12] = molecular target: Receptor-interacting serine/threonine-protein kinase 2 (Homo sapiens) (UniProt O43353); experiment: Inhibition of wild-type human partial length RIPK2 (M1 to K310 residues) expressed in Escherichia coli BL21 assessed as residual activity at 1000 nM after 30 mins by Kinomescan method relative to control
[13] = molecular target: Casein kinase I isoform alpha-like (Homo sapiens) (UniProt Q8N752); experiment: Inhibition of wild-type human full length CSNK1A1L (M1 to N337 residues) expressed in Escherichia coli BL21 assessed as residual activity at 1000 nM after 30 mins by Kinomescan method relative to control
How it was run: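 Single-point screen at a fixed 1 µM, run within a 456-kinase DiscoveRx KINOMEscan panel. Each kinase's read-out is Percent Control, i.e. signal relative to a control without compound. Hits were scored by a Percent Control < 35 cut-off, and an S(35) selectivity score was calculated across the non-mutant kinases.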

[14] = molecular target: Serine/threonine-protein kinase PAK 2 (Homo sapiens) (UniProt Q13177); experiment: Inhibition of wild-type human partial length PAK2 (P151 to R525 residues) expressed in Escherichia coli BL21 assessed as residual activity at 1000 nM after 30 mins by Kinomescan method relative to control
[15] = test system: ALK tyrosine kinase receptor (Homo sapiens), Q9UM73 [L1196M]; experiment: Inhibition of wild-type human partial length ALK L1196M mutant (I1088 to E1409 residues) expressed in HEK293 cells assessed as residual activity at 1000 nM after 30 mins by Kinomescan method relative to control; assay type: cell-based
[16] = molecular target: Mitogen-activated protein kinase kinase kinase 7 (Homo sapiens) (UniProt O43318); experiment: Inhibition of wild-type human partial length TAK1 (M1 to Q303 residues) expressed in HEK293 cells assessed as residual activity at 1000 nM after 30 mins by Kinomescan method relative to control; assay type: cell-based
[17] = molecular target: Tyrosine-protein kinase ITK/TSK (Homo sapiens) (UniProt Q08881); experiment: Inhibition of wild-type human partial length ITK (R335 to L620 residues) expressed in Escherichia coli BL21 assessed as residual activity at 1000 nM after 30 mins by Kinomescan method relative to control
[18] = molecular target: RAC-gamma serine/threonine-protein kinase (Homo sapiens) (UniProt Q9Y243); experiment: Inhibition of wild-type human partial length AKT3 expressed in Escherichia coli BL21 assessed as residual activity at 1000 nM after 30 mins by Kinomescan method relative to control
[19] = molecular target: Rho-associated protein kinase 1 (Homo sapiens) (UniProt Q13464); experiment: Inhibition of wild-type human partial length ROCK1 (M1 to R415 residues) expressed in HEK293 cells assessed as residual activity at 1000 nM after 30 mins by Kinomescan method relative to control; assay type: cell-based
[20] = molecular target: Tyrosine-protein kinase FRK (Homo sapiens) (UniProt P42685); experiment: Inhibition of wild-type human partial length FRK (A215 to F503 residues) expressed in Escherichia coli BL21 assessed as residual activity at 1000 nM after 30 mins by Kinomescan method relative to control
[21] = molecular target: Calcium/calmodulin-dependent protein kinase type II subunit beta (Homo sapiens) (UniProt Q13554); experiment: Inhibition of wild-type human partial length CAMK2B (M1 to Q380 residues) expressed in Escherichia coli BL21 assessed as residual activity at 1000 nM after 30 mins by Kinomescan method relative to control
Sequence of Calcium/calmodulin-dependent protein kinase type II subunit beta (Homo sapiens) (Q13554 whole entry, the tested form may be a part): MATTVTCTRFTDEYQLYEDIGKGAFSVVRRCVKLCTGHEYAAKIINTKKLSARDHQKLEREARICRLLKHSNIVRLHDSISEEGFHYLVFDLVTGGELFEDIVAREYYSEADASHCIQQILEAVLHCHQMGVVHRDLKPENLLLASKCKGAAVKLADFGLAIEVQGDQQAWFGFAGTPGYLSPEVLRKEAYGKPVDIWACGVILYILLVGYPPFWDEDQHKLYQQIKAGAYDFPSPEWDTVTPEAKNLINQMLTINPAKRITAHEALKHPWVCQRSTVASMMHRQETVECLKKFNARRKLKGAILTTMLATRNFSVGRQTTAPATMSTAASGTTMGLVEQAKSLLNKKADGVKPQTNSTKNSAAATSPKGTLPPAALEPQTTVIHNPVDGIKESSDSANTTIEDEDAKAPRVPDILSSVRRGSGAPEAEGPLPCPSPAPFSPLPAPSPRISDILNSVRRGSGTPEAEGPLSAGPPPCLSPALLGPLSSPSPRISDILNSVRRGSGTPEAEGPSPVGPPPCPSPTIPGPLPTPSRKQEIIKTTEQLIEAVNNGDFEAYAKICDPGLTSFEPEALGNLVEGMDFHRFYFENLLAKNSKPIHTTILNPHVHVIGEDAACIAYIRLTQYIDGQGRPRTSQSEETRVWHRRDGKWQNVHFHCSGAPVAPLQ

Sequence of Serine/threonine-protein kinase PAK 2 (Homo sapiens) (Q13177 whole entry, the tested form may be a part): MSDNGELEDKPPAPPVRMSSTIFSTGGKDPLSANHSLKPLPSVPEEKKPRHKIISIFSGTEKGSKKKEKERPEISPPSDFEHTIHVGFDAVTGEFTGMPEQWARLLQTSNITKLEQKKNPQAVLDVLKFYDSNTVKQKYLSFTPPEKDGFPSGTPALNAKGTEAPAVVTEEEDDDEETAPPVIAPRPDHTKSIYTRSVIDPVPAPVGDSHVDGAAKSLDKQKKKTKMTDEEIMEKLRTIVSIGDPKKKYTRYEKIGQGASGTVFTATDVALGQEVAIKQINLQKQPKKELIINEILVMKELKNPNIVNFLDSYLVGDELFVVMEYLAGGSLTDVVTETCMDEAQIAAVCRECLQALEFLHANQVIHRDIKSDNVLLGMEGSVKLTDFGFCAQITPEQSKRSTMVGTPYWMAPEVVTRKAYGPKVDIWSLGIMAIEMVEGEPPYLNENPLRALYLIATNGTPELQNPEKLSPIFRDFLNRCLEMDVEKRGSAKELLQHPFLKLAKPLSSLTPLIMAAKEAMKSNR
Sequence of Fibroblast growth factor receptor 1 (P11362 22-822 limits assumed): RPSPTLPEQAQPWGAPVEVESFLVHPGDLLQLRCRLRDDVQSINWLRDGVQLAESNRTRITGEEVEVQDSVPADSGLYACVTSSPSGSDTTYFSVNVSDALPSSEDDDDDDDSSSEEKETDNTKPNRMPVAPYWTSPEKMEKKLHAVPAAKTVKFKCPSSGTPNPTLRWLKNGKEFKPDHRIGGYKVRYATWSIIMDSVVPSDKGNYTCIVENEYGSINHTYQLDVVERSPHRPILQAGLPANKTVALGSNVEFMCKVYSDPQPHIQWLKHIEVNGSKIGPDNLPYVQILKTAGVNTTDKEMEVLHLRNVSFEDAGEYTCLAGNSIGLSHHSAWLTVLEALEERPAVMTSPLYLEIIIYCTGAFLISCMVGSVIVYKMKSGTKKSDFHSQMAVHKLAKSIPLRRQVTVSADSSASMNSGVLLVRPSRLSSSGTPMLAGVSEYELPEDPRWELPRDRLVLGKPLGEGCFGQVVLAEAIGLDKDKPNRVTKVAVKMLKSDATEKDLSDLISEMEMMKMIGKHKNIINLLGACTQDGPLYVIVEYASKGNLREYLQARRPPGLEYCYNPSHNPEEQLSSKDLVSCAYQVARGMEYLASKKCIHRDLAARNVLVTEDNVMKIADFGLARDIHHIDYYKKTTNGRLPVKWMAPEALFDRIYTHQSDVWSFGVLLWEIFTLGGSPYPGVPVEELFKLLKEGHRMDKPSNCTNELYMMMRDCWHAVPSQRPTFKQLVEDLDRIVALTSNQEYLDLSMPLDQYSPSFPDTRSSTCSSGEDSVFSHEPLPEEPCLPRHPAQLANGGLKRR
Sequence of RAC-gamma serine/threonine-protein kinase (Homo sapiens) (Q9Y243 whole entry, the tested form may be a part): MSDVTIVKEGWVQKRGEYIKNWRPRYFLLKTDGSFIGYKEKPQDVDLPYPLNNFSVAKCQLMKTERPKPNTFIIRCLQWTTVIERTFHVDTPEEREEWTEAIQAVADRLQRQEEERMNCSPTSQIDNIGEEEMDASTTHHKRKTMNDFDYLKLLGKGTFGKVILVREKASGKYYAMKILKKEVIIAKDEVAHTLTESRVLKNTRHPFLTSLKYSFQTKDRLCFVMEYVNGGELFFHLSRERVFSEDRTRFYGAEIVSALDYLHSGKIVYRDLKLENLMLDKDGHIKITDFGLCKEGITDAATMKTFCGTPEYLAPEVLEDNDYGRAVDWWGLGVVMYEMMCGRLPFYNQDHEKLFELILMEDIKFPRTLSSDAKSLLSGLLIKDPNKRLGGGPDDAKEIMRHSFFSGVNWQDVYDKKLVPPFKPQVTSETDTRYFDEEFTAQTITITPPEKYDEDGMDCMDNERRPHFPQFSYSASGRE
Sequence of Tyrosine-protein kinase FRK (Homo sapiens) (P42685 whole entry, the tested form may be a part): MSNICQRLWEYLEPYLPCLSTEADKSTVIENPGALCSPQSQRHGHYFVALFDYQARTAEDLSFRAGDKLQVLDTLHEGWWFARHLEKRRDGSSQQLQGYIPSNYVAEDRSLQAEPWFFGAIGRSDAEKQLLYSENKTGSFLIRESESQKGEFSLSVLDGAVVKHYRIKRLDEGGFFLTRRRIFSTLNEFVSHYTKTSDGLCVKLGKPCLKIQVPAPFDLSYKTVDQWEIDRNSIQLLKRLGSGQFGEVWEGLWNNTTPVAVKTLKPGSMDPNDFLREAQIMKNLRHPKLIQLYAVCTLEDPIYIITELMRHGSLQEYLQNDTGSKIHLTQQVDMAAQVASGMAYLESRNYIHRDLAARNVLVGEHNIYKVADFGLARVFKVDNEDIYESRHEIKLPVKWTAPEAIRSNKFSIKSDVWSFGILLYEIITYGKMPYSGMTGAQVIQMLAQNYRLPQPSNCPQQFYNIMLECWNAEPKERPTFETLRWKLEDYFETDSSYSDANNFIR
Sequence of Mitogen-activated protein kinase kinase kinase 5 (Homo sapiens) (Q99683 whole entry, the tested form may be a part): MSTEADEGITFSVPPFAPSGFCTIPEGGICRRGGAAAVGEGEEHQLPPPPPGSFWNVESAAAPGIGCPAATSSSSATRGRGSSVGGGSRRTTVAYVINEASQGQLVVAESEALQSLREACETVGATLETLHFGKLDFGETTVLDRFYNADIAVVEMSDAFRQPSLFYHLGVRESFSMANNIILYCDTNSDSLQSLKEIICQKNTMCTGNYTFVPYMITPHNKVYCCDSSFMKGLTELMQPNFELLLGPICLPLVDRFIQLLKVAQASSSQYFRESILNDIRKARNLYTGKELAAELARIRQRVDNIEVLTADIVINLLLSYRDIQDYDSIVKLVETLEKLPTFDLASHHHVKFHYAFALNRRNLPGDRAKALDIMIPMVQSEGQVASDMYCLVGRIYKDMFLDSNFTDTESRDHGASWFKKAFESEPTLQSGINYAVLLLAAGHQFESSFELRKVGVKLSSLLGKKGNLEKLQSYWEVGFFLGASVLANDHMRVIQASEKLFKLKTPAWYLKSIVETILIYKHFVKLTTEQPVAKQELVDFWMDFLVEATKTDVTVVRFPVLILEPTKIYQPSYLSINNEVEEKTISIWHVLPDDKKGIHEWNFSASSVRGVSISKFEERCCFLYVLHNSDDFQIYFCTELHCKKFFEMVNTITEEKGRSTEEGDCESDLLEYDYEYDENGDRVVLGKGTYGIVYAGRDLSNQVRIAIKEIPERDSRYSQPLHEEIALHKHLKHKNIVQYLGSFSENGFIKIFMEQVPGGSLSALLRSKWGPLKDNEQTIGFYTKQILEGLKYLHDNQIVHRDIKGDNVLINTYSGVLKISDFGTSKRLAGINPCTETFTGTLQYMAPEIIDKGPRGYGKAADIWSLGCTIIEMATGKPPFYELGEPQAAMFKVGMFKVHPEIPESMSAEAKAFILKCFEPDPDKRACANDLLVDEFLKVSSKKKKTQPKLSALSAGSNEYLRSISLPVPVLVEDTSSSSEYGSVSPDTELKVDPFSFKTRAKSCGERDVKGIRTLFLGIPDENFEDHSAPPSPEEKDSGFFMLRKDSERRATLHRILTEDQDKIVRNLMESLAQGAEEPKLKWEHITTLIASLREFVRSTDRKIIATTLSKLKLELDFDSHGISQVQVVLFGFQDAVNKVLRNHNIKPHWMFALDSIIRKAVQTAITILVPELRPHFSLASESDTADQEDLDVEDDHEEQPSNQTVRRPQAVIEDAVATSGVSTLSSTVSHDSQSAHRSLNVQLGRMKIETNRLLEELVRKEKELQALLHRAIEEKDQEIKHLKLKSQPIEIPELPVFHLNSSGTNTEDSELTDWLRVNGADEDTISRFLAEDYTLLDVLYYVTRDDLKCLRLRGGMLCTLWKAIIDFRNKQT
Sequence of Serine/threonine-protein kinase RIO3 (Homo sapiens) (O14730 whole entry, the tested form may be a part): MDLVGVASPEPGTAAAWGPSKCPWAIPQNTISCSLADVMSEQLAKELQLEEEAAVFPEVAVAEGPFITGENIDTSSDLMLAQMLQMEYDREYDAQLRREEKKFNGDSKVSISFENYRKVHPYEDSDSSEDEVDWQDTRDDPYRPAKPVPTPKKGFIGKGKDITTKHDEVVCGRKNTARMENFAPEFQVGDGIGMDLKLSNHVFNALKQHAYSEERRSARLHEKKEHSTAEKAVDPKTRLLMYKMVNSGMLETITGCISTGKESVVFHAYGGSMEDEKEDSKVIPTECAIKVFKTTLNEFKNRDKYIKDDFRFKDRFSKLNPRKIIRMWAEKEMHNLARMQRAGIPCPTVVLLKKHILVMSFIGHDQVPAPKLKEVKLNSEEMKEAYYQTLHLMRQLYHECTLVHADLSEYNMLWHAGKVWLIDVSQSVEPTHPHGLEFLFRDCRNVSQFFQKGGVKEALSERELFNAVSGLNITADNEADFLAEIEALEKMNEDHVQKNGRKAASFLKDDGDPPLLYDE

## COc1cc(OC)c(Cl)c(N2Cc3cnc(Nc4ccc(F)cc4)nc3N(C3CCN(C(=O)/C=C/CN(C)C)CC3)C2=O)c1Cl
[1]
  Activity: 8.1%
[2]
  Activity: 88%
[3]
  Activity: 97%
[4]
  Activity: 52%
[5]
  Activity: 0.6%
[6]
  Activity: 100%
[7]
  Activity: 87%
[8]
  Activity: 96%
[9]
  Activity: 94%
[10]
  Activity: 100%
[11]
  Activity: 100%
[12]
  Activity: 100%
[13]
  Activity: 100%
[14]
  Activity: 100%
[15]
  Activity: 92%
[16]
  Activity: 100%
[17]
  Activity: 100%
[18]
  Activity: 96%
[19]
  Activity: 100%
[20]
  Activity: 59%
[21]
  Activity: 100%
